Screens deposited in PubChem by several laboratories.
Sampled rows, rich in hits. Any-hit rate of the full collection: about 1.4%.
GSH fluor: compound fluorescence on glutathione beads, profiling panel, artefact control, biophysical, 488/530 nm, flow cytometry; AID 1776, 2009; fluorescence (KMESF) at 10 µM; GSH beads flow cytometry, compound fluorescence 488/530 nm; stronger effect = higher value; 190,000 tested, 0.25% active; in the data active = fluorescence above about 89;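 note: glutathione beads carrying GST-tagged Bcl family fusion proteins plus one bare bead set; values are compound well signal with DMSO vehicle wells as background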
Avidin fluor: green autofluorescence of compounds with avidin beads – biophysical, 488/530 nm, flow cytometry, artefact control, profiling panel; compound fluorescence 488/530 nm; stronger effect = higher value; fluorescence (KMESF) at 10 µM; 220,000 tested, 0.38% active; in the data active = fluorescence above about 47
Diaph act CS: compounds boosting diaphorase resazurin reduction – biochemical, uHTS, resorufin fluorescence, counter-screen for diaphorase-coupled primary assays, primary screen; Diaphorase/resazurin coupled assay, 16 min; stronger effect = higher value; 1 = vehicle wells, 0 = NADH-free wells; activation factor at 20 µM; 190,000 tested, 0.005% active;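 active = diaphorase activity raised at least twofold by the compound at 20 µM; inactive = activation factor below 2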
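System – purified diaphorase enzyme from Clostridium kluyveri · Input – enzyme 0.07 U/mL final · Also added – final NADH 0.114 mM, resazurin 0.1 mM · Measured by – fluorescence of resorufin, 544 nm excitation, 590 nm emission · Timing – 16 min enzyme reaction, ambient temperature · Measure – resorufin increase flagging diaphorase activators or reducers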
p47phox inh: p47phox/p22phox peptide binding inhibitors, primary screen, biochemical, uHTS, NADPH oxidase regulatory subunit; 220,000 tested, 0.53% active; inhibition, % at 24.7 µM; Neutrophil cytosol factor 1 (Homo sapiens), P14598; fluorescence polarization, 2 h;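 active = inhibition above about 30%, limit read from the data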;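 note: 0% = p47phox with labelled peptide and 100% = labelled peptide alone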
Target sequence (P14598 whole entry, looked up): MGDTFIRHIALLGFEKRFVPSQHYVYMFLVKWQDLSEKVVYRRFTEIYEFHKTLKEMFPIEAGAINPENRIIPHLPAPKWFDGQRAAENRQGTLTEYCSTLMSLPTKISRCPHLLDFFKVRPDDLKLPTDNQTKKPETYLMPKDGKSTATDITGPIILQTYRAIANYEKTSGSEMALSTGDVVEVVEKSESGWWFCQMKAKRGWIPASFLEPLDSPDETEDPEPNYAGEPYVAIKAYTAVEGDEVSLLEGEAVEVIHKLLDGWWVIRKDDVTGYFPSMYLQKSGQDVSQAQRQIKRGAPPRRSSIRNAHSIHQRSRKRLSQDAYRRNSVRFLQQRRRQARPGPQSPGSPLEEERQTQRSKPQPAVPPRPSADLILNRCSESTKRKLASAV
PMI act: activators of human PMI, primary screen, biochemical, fluorescence intensity, near-Km mannose 6-phosphate. 190,000 tested, 0.005% active. Mannose-6-phosphate isomerase (Homo sapiens), P34949. purified human PMI, coupled resazurin fluorescence, 20 min; stronger effect = higher value; 1 = vehicle control, 0 substrate-free wells. activation factor at 20 µM;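 active = activation factor of 2 or more at 20 µM, relative to plate controls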
PMI act hi M6P: human PMI activators, high substrate, primary screen, biochemical, fluorescence intensity, near-saturating mannose 6-phosphate; Mannose-6-phosphate isomerase (Homo sapiens), P34949; coupled PMI enzyme assay, resazurin fluorescence, 20 min; stronger effect = higher value; 1 = untreated enzyme, 0 = substrate-free blank; AID 1216, 2008; 190,000 tested, 0.34% active; activation factor at 20 µM;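 active = activation factor of 2 or more at 20 µM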
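Technique: Diaphorase-driven resazurin-to-resorufin fluorescence, excitation 544, emission 590 nm | Assay system: Human PMI in coupled enzyme assay | Times: Enzyme reaction with compound 20 min at room temperature | Medium: HEPES-buffered pH 7.4 with magnesium and detergent | Reagent: Mannose-6-phosphate 1.0 mM (near-saturating) plus 0.22 mM NADP+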
* marks the source's active call; other numbers are inactive results; x = no result given; + = active, no number.

SMILES	GSH fluor	Avidin fluor	Diaph act CS	p47phox inh	PMI act	PMI act hi M6P
Cc1cc(NC(=O)COC(=O)[C@H](Cc2c[nH]c3ccccc23)NC(=O)c2ccc(F)cc2)no1	24	11	1	-3	0.9	1
OCCNc1cnc2ccccc2n1	10	10	0.9	7	1	1
Cc1ccc2nc(N(CCCN(C)C)C(=O)c3ccco3)sc2c1	232*	252*	1	-18	1.2	1.1
Cn1nnc(NC(=O)CSc2ccc(Cl)cc2)n1	25	48*	1.2	-9	1.2	1.1
Cc1ccccc1NC(=S)NC(NC(=O)N(C)C)C(Cl)(Cl)Cl (centres undefined)	54	22	1	-16	1	1
Cc1ccc(C(=O)Nc2cccc([N+](=O)[O-])c2)cc1S(=O)(=O)Nc1ccc(C(=O)O)cc1	9	10	0.9	60*	1.2	1.1
Cn1c(N)c(C(=O)CSc2nc3ccccc3c(=O)n2Cc2ccccc2)c(=O)n(C)c1=O	x	49*	x	-12	x	x
COc1ccc(C(=O)/C=C/C(=O)N(Cc2ccccc2OC)C(C(=O)NC2CCCCC2)c2ccncc2)c(O)c1 (centres undefined)	6	13	0.8	-8	0.9	0.9
Cc1ccc(-c2nn(CCC(=O)O)cc2CCC(=O)O)cc1	12	12	0.9	-4	1	1.1
O=C(O)C1CC=CCC1C(=O)NCc1ccc2c(c1)OCO2 (centres undefined)	102*	4	1	-10	1	1
COc1ccc(-c2cc(C#N)nc(N3CCNCC3)n2)cc1	15	49*	1.6	-39	1.1	1.1
COc1ccc(OCC(=O)O/N=C(\N)Cc2ccc(Cl)cc2)cc1	22	54*	1	4	1	1
CCSc1ccc(-c2ccc(C)cc2)nn1	26	10	1	37*	1.1	1
CC(C)CNc1nc(Oc2ccc(=O)[nH]n2)nc(N(C)C)n1	43	7	0.9	+	1	1
O=c1c2ccccc2c(C=Nc2ccccc2O)c(O)n1-c1nccs1	x	8	x	-22	x	x
CCOc1cccc2sc(Cl)nc12	21	11	0.9	-1	1	1
O=S(=O)(c1ccc2c(c1)OCCO2)N1CCN(Cc2ccccc2)CC1	12	20	0.9	-2	0.9	1
CCCCCCC1(C)NC(=S)N(c2ccccc2)N1 (centres undefined)	24	11	0.9	18	1.9	3*
O=C(c1ccc2snnc2c1)N1CCCCC1	16	22	0.9	-8	1	1.1
C/C(=N\NC(=O)c1ccc2c(c1)OCO2)c1ccc(O)cc1	x	7	x	0	x	x
O=C(c1ccc(COc2ccc(Cl)cc2)cc1)N1CCCCC1	15	7	0.7	-13	0.8	0.9
CN(C)c1ccc(/C=C2/NC(=O)NC2=O)cc1	17	113*	0.9	-14	1	0.9
Cc1ccccc1NC(=O)N1C2CCCC1CC(NC(=O)C1CC1)C2 (centres undefined)	22	17	0.9	-6	0.9	0.9
CCCCc1nc(SCCN2CCOCC2)c2c(=O)n(C)c(=O)n(C)c2n1	17	11	1.1	4	1.1	1
Cc1nc2ccccc2c(=O)n1NC(=O)c1cccnc1Cl	11	6	1	3	1.1	1
SMILES	GSH fluor	Avidin fluor	Diaph act CS	p47phox inh	PMI act	PMI act hi M6P
CCOc1ccc(NS(=O)(=O)c2ccc3[nH]cc(C(=O)NC(C)CC)c(=O)c3c2)cc1 (centres undefined)	17	26	x	-18	x	x
CCOC(=O)C1CCCN(C(=O)c2cnn3c(C(F)F)cc(-c4ccc(C)cc4)nc23)C1 (centres undefined)	22	11	1	-7	1	1
Cc1c(N=Nc2c(-c3ccc([N+](=O)[O-])cc3)[nH]n(C(N)=S)c2=O)cccc1[N+](=O)[O-]	8	20	0.5	22	1	1
O=C1OC(c2cccs2)=N/C1=C\c1ccc(-c2ccccc2Cl)o1	38	20	0.8	81*	0.9	1.1
Clc1ccc(OCc2nnc(-c3ccccc3Br)o2)c(Cl)c1	37	3	1	43*	1	1
COc1ccc(N2C(=O)CSC23C(=O)Nc2ccccc23)cc1 (centres undefined)	100*	7	1	-14	1	1
CC1Cc2ccccc2N1C(=O)Cc1cccs1 (centres undefined)	37	7	0.8	-11	0.9	0.8
O=S(=O)(Nc1ccc2c(c1)nc1n2CCN(Cc2ccccc2)C1)c1ccccc1	61	6	0.9	-15	1.5	1.9
CCOC(=O)C(=NCCCN1CCOCC1)NNc1cccc(C(F)(F)F)c1	17	11	1	4	1.7	2.1*
O=C(NCCc1c[nH]c2ccccc12)c1ccc(-n2cnnn2)cc1	26	67*	1.1	-12	1.1	1.1
CN1CCc2nc3sc(C(=O)NCc4ccccc4)c(N)c3cc2C1	16	10	0.9	6	1.3	1.2
COc1ccc(CCN2C(=S)N(C)C(=O)C2CC(=O)Nc2ccc(F)cc2)cc1 (centres undefined)	x	5	x	-15	x	x
COc1ccc2c(-c3cc4ccc(OCc5ccc(F)cc5)cc4oc3=O)cc(=O)oc2c1	7	17	1.2	37*	1.1	1
COc1cc(NS(=O)(=O)c2ccc(C)cc2)ccc1-n1cnnn1	13	11	0.8	53*	1	0.9
COCCNC(=O)c1cnn2c(C(F)F)cc(-c3ccccc3)nc12	17	11	0.8	-8	0.8	0.9
COc1cc2c(cc1OC)CN(Cc1cc(=O)oc3c(C)c(C)ccc13)CC2	13	12	0.8	-16	1.5	1.8
NN/C(=C\[N+](=O)[O-])Nc1ccc(Cl)cc1	10	9	0.8	-2	1.5	2*
Cc1cc(NC(=O)CCC(=O)N(CCC(C)C)C(C(=O)NC2CCCC2)c2cccnc2)no1 (centres undefined)	31	10	1	4	1.1	1
Cc1cc(-c2nnc(CCC(=O)N3CCN(Cc4cccnc4)CC3)o2)c(C)o1	10	12	1	133*	1	1
CCOC(=O)/C(C#N)=C(C)/C=C1\Sc2ccccc2N1CC	8	70*	0.9	-11	0.8	1
CNS(=O)(=O)c1cccc(C(=O)OCC(=O)N2c3ccccc3CC2C)c1 (centres undefined)	11	12	0.8	-8	0.9	0.9
